Measured values taken from ChEMBL document CHEMBL5724801, “EUbOPEN Chemogenomics Library - Multiplex” (2024).
Where “and” joins values, the source holds several entries; their conditions need not be identical. Identical values can stand only once.

The compounds below were run on U2OS (assay: Multiplex assay against U2OS). Settings: human, 12 h, 1 µM, compound concentration 1 uM.
Assay type: toxicity, cell-based
How it was run: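 Imaging took place on a CQ1 microscope at 37°C and 5% CO2 once compound had been added to live cells stained at seeding with Hoechst33342, BioTracker Green Microtubule Cytoskeleton Dye, MitoTracker Red and Annexin V Alexa Fluor 680. CellPathfinder machine-learning gating classed cells as Hoechst high-intensity objects or normal cells, classed normal cells as having healthy, pyknosed or fragmented nuclei, and classed pyknosed cells as mitotic or apoptotic. Tubulin, mitochondrial-mass and membrane-permeability phenotypes are per cents of the healthy-nucleus cells.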

Row | Compound | Population Apoptotic (%) | Population Fragmented Nuclei (%) | Population Healthy Nuclei (%) | Population Hoechst High Intensity Objects (%) | Population Membrane Permeable-Phenotype (%) | Population Mitochondria Different-Phenotype (%) | Population Normal (%) | Population Pyknosed Nuclei (%) | Population Tubulin-Different-Phenotype (%) | Total Cell Count
1 | Cc1ccc(OCC(O)C(C)NC(C)C)c2c1CCC2.Cl (stereo unspecified) | 63% and 90% | 19% and 11% | 66% and 79% | 2% and 1% | 8% and 7% | 3% and 2% | 97% and 98% | 13% and 8% | 4% and 2% | 222 and 129
2 | Cc1cnc(-c2cc(N3CCN(C(=O)CCS(C)(=O)=O)CC3)ncc2Cl)c(C)c1 | 86% and 100% | 37% and 18% | 54% and 73% | 2% and 1% | 10% | 1% and 7% | 97% and 98% | 8% | 2% and 7% | 183 and 111

Same assay, conditions: human, 12 h, 1 µM, compound concentration 1 uM

Row | Compound | Population Mitotic Cells (%)
3 | Cc1cnc(-c2cc(N3CCN(C(=O)CCS(C)(=O)=O)CC3)ncc2Cl)c(C)c1 | 13% and 0%

Same assay, conditions: human, 12 h, 10 µM, compound concentration 10 uM

Row | Compound | Population Apoptotic (%) | Population Fragmented Nuclei (%) | Population Healthy Nuclei (%) | Population Hoechst High Intensity Objects (%) | Population Membrane Permeable-Phenotype (%) | Population Mitochondria Different-Phenotype (%) | Population Mitotic Cells (%) | Population Normal (%) | Population Pyknosed Nuclei (%) | Population Tubulin-Different-Phenotype (%)
4 | Cc1ccc(OCC(O)C(C)NC(C)C)c2c1CCC2.Cl (stereo unspecified) | 61% and 80% | 30% and 11% | 52% and 81% | 5% and 0% | 14% and 9% | 17% and 22% | 38% and 20% | 94% and 99% | 16% and 7% | 8% and 9%
5 | Cc1cnc(-c2cc(N3CCN(C(=O)CCS(C)(=O)=O)CC3)ncc2Cl)c(C)c1 | 85% and 75% | 24% and 17% | 67% and 73% | 1% |  | 3% and 7% | 14% and 25% | 98% | 8% and 9% | 

Same assay, conditions: human, 12 h, 10 µM, compound concentration 10 uM

Row | Compound | Total Cell Count
6 | Cc1ccc(OCC(O)C(C)NC(C)C)c2c1CCC2.Cl (stereo unspecified) | 215 and 137
7 | Cc1cnc(-c2cc(N3CCN(C(=O)CCS(C)(=O)=O)CC3)ncc2Cl)c(C)c1 | 258 and 88

Same assay, conditions: human, 24 h, 1 µM, compound concentration 1 uM

Row | Compound | Population Apoptotic (%) | Population Fragmented Nuclei (%) | Population Healthy Nuclei (%) | Population Hoechst High Intensity Objects (%) | Population Membrane Permeable-Phenotype (%) | Population Mitochondria Different-Phenotype (%) | Population Mitotic Cells (%) | Population Normal (%) | Population Pyknosed Nuclei (%) | Population Tubulin-Different-Phenotype (%)
8 | Cc1ccc(OCC(O)C(C)NC(C)C)c2c1CCC2.Cl (stereo unspecified) | 88% and 93% | 14% and 15% | 75% and 73% | 0% and 1% | 5% and 3% | 3% and 5% | 11% and 6% | 100% and 98% | 10% | 4% and 0%
9 | Cc1cnc(-c2cc(N3CCN(C(=O)CCS(C)(=O)=O)CC3)ncc2Cl)c(C)c1 | 80% and 90% | 30% and 17% | 62% and 75% | 2% | 5% and 8% | 3% and 5% | 20% and 10% | 97% | 6% and 7% | 2% and 8%

Same assay, conditions: human, 24 h, 1 µM, compound concentration 1 uM

Row | Compound | Total Cell Count
10 | Cc1ccc(OCC(O)C(C)NC(C)C)c2c1CCC2.Cl (stereo unspecified) | 255 and 155
11 | Cc1cnc(-c2cc(N3CCN(C(=O)CCS(C)(=O)=O)CC3)ncc2Cl)c(C)c1 | 220 and 136

Same assay, conditions: human, 24 h, 10 µM, compound concentration 10 uM

Row | Compound | Population Apoptotic (%) | Population Fragmented Nuclei (%) | Population Healthy Nuclei (%) | Population Hoechst High Intensity Objects (%) | Population Membrane Permeable-Phenotype (%) | Population Mitochondria Different-Phenotype (%) | Population Mitotic Cells (%) | Population Normal (%) | Population Pyknosed Nuclei (%) | Population Tubulin-Different-Phenotype (%)
12 | Cc1ccc(OCC(O)C(C)NC(C)C)c2c1CCC2.Cl (stereo unspecified) | 82% and 92% | 26% and 14% | 56% and 77% | 3% and 2% | 10% and 12% | 17% and 11% | 17% and 7% | 96% and 97% | 17% and 8% | 4% and 6%
13 | Cc1cnc(-c2cc(N3CCN(C(=O)CCS(C)(=O)=O)CC3)ncc2Cl)c(C)c1 | 80% and 85% | 20% and 21% | 74% and 64% | 2% and 0% |  | 2% and 1% | 20% and 14% | 97% and 99% | 4% and 13% | 0% and 7%

Same assay, conditions: human, 24 h, 10 µM, compound concentration 10 uM

Row | Compound | Total Cell Count
14 | Cc1ccc(OCC(O)C(C)NC(C)C)c2c1CCC2.Cl (stereo unspecified) | 230 and 172
15 | Cc1cnc(-c2cc(N3CCN(C(=O)CCS(C)(=O)=O)CC3)ncc2Cl)c(C)c1 | 309 and 103

Same assay, conditions: human, 48 h, 1 µM, compound concentration 1 uM

Row | Compound | Population Apoptotic (%) | Population Fragmented Nuclei (%) | Population Healthy Nuclei (%) | Population Hoechst High Intensity Objects (%) | Population Membrane Permeable-Phenotype (%) | Population Mitochondria Different-Phenotype (%) | Population Mitotic Cells (%) | Population Normal (%) | Population Pyknosed Nuclei (%) | Population Tubulin-Different-Phenotype (%)
16 | Cc1ccc(OCC(O)C(C)NC(C)C)c2c1CCC2.Cl (stereo unspecified) | 88% and 80% | 14% and 20% | 73% and 69% | 0% and 2% | 6% and 5% | 4% and 3% | 11% and 20% | 99% and 97% | 12% and 10% | 3% and 2%
17 | Cc1cnc(-c2cc(N3CCN(C(=O)CCS(C)(=O)=O)CC3)ncc2Cl)c(C)c1 | 78% and 95% | 29% and 15% | 63% and 73% | 0% and 1% | 3% and 4% | 2% and 5% |  | 99% and 98% | 7% and 10% | 1% and 3%

Same assay, conditions: human, 48 h, 1 µM, compound concentration 1 uM

Row | Compound | Total Cell Count
18 | Cc1ccc(OCC(O)C(C)NC(C)C)c2c1CCC2.Cl (stereo unspecified) | 377 and 202
19 | Cc1cnc(-c2cc(N3CCN(C(=O)CCS(C)(=O)=O)CC3)ncc2Cl)c(C)c1 | 325 and 184

Same assay, conditions: human, 48 h, 10 µM, compound concentration 10 uM

Row | Compound | Population Apoptotic (%) | Population Fragmented Nuclei (%) | Population Healthy Nuclei (%) | Population Hoechst High Intensity Objects (%) | Population Membrane Permeable-Phenotype (%) | Population Mitochondria Different-Phenotype (%) | Population Mitotic Cells (%) | Population Normal (%) | Population Pyknosed Nuclei (%) | Population Tubulin-Different-Phenotype (%)
20 | Cc1ccc(OCC(O)C(C)NC(C)C)c2c1CCC2.Cl (stereo unspecified) | 82% and 77% | 23% and 15% | 63% and 73% | 4% and 0% | 12% and 7% | 12% and 4% | 17% and 22% | 95% and 99% | 13% and 11% | 6% and 3%
21 | Cc1cnc(-c2cc(N3CCN(C(=O)CCS(C)(=O)=O)CC3)ncc2Cl)c(C)c1 | 94% and 100% | 11% and 22% | 80% and 71% | 1% and 3% | 4% and 13% | 2% and 7% | 5% and 0% | 98% and 96% | 7% and 5% | 2% and 7%

Same assay, conditions: human, 48 h, 10 µM, compound concentration 10 uM

Row | Compound | Total Cell Count
22 | Cc1ccc(OCC(O)C(C)NC(C)C)c2c1CCC2.Cl (stereo unspecified) | 306 and 246
